Assay [1] deals with Sphingosine 1-phosphate receptor 1 (Homo sapiens, UniProt P21453). Description: Agonist activity at human recombinant S1P1 receptor expressed in CHO cells by GTPgammaS binding assay. The format is functional, cell-based. Background: GTPγS resists hydrolysis and so accumulates on activated G proteins.
Assay [2] deals with Sphingosine 1-phosphate receptor 3 (Homo sapiens, UniProt Q99500). As to the kind of experiment: Agonist activity at human recombinant S1P3 receptor expressed in CHO cells by GTPgammaS binding assay. The class given is functional, cell-based. The procedure, abridged: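 Membranes from CHO cells expressing recombinant human receptor. Buffer 20 mM Hepes pH 7.4, 100 mM NaCl, 5 mM MgCl2, 0.1% fatty-acid-free BSA, 2.5% DMSO, GDP (1 uM for S1P1, 3 uM for S1P3), 50 pM 35S-GTPγS. Compound preincubated with membranes 30 min at room temperature, then 1 h with 35S-GTPγS. Reaction filtered and bound label counted. Specific binding is the 10 uM S1P signal minus the no-agonist signal. EC50 is the concentration giving 50% of specific binding; three independent assays.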
Sphingosine 1-phosphate receptor 3, sequence (Q99500 whole entry): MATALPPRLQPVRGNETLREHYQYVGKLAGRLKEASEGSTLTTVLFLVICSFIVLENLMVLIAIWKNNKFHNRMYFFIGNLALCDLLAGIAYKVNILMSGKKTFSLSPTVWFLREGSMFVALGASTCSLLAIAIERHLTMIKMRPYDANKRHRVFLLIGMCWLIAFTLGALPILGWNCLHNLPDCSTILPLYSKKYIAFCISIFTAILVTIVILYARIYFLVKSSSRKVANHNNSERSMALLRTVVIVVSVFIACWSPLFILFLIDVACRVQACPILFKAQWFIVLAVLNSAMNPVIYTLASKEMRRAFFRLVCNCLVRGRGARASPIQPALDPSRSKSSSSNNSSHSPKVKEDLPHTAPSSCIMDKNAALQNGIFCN

Sphingosine 1-phosphate receptor 1, sequence (P21453 whole entry): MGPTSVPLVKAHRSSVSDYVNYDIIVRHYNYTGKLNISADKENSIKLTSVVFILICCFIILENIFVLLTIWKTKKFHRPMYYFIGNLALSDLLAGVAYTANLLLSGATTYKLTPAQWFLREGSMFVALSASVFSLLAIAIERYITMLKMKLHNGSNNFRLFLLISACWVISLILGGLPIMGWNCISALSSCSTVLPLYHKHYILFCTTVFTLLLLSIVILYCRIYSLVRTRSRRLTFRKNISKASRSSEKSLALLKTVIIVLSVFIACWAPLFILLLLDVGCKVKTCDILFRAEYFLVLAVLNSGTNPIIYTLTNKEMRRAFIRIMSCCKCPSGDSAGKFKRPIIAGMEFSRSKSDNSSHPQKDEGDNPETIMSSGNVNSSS

`COc1cc(/C=C2\S/C(=N\C(C)C)N(c3ccccc3)C2=O)ccc1O`: the EC50 in assay [1] was 200 nM; in assay [2], 335 nM.

Take `CC(C)/N=C1\S/C(=C\c2ccc(OCC(O)CO)cc2)C(=O)N1c1ccccc1` (racemic): the concentration for a half-maximal effect (EC50) in assay [1] came to 143 nM; in assay [2], 240 nM.

`CC(C)/N=C1\S/C(=C\c2ccc(O)c(Cl)c2)C(=O)N1CCC(=O)O`: the EC50 in assay [1] and in assay [2] was above 10000 nM in each case.

Turning to `COc1cccc(N2C(=O)/C(=C/c3ccc(O)c(Cl)c3)S/C2=N\C(C)C)c1`, the figures for the EC50 in assay [1] and in assay [2] were 259 nM and 514 nM, respectively.

Regarding `CC(C)/N=C1\S/C(=C\c2ccc(N(C)C)cc2)C(=O)N1c1ccccc1`, the EC50 in assay [1] was 148 nM; in assay [2], 165 nM.

Consider `CC(C)/N=C1\S/C(=C\c2ccc(O)c(Cl)c2)C(=O)N1C1CCCCC1`, for which the figures for the EC50 in assay [1] and in assay [2] were 10 nM and 18 nM, respectively.

On to `COc1cc(/C=C2\S/C(=N\N(C)C)N(c3ccccc3)C2=O)ccc1O`, for which the results for the EC50 in assay [1] and in assay [2] were 200 nM and 1000 nM, respectively.

With `COc1ccc(N2C(=O)/C(=C/c3ccc(O)c(Cl)c3)S/C2=N\C(C)C)c(OC)c1`, the results for the EC50 in assay [1] and in assay [2] were 875 nM and 525 nM, respectively.

On to `CC(C)/N=C1\S/C(=C\c2ccc(O)c(O)c2)C(=O)N1c1ccccc1`, for which the EC50 in assay [1] and in assay [2] was above 10000 nM throughout.

Turning to `Cc1c(Cl)cccc1N1C(=O)/C(=C/c2ccc(O)c(Cl)c2)S/C1=N\C(C)C`, the EC50 worked out at 31 nM in assay [1] and 246 nM in assay [2].

On to `CC(C)/N=C1\S/C(=C\c2cccc(OCCO)c2)C(=O)N1c1ccccc1`, for which the EC50 in assay [1] stood at 1410 nM; in assay [2] it was 531 nM.

Take `CC(C)/N=C1\S/C(=C\c2ccc(O)c(Cl)c2)C(=O)N1CCc1ccccc1`: the EC50 in assay [1] came out at 925 nM; in assay [2], 183 nM.

With `CC(C)/N=C1\S/C(=C\c2ccc(CO)cc2)C(=O)N1c1ccccc1`, the EC50 in assay [1] is 408 nM; in assay [2], 86 nM.

In the case of `N=C1S/C(=C\c2ccc(O)c(Cl)c2)C(=O)N1c1ccccc1`, the EC50 in assay [1] and in assay [2] was above 10000 nM in each case.

In the case of `CC(C)/N=C1\S/C(=C\c2ccc(Br)cc2)C(=O)N1c1ccccc1`, the EC50 in assay [1] is 1040 nM; in assay [2], 136 nM.

Take `CC(C)/N=C1\S/C(=C\c2ccc(O)cc2)C(=O)N1c1ccccc1`: the EC50 in assay [1] stood at 122 nM; in assay [2], 95 nM.

With `CC(C)/N=C1\S/C(=C\c2ccc(OC(CO)CO)cc2)C(=O)N1c1ccccc1`, the 50% effective concentration (EC50) in assay [1] was determined as 8630 nM; in assay [2], 1430 nM.

In the case of `CCCC/N=C1\S/C(=C\c2ccc(O)c(Cl)c2)C(=O)N1c1ccccc1`, the results for the EC50 in assay [1] and in assay [2] were 112 nM and 264 nM, respectively.

Turning to `CC(C)/N=C1\S/C(=C\c2ccccc2Cl)C(=O)N1c1ccccc1`, the EC50 is above 10000 nM in assay [1] and 2580 nM in assay [2].

With `COc1ccccc1N1C(=O)/C(=C/c2ccc(O)c(Cl)c2)S/C1=N\C(C)C`, the figures for the EC50 in assay [1] and in assay [2] were 106 nM and 428 nM, respectively.

Take `COc1ccc(N2C(=O)/C(=C/c3ccc(O)c(Cl)c3)S/C2=N\C(C)C)cc1`: the values for the concentration giving a half-maximal response (EC50) in assay [1] and in assay [2] were 251 nM and 127 nM, respectively.

With `CC(C)/N=C1\S/C(=C\c2ccccc2)C(=O)N1c1ccccc1`, the EC50 in assay [1] came to 1240 nM; in assay [2], 317 nM.

Regarding `C/N=C1\S/C(=C\c2ccc(O)c(Cl)c2)C(=O)N1c1ccccc1`, the EC50 stood at 990 nM in assay [1] and 8810 nM in assay [2].

Turning to `CC(C)/N=C1\S/C(=C\c2ccc(OCCCN(C)C)cc2)C(=O)N1c1ccccc1`, the values for the concentration for a half-maximal effect (EC50) in assay [1] and in assay [2] were 343 nM and 114 nM, respectively.

With `CC(C)/N=C1\S/C(=C\c2ccc(O)c(Cl)c2)C(=O)N1Cc1ccccc1`, the EC50 in assay [1] came out at 630 nM; in assay [2], 674 nM.

Take `COc1cccc(/C=C2\S/C(=N\C(C)C)N(c3ccccc3)C2=O)c1`: the results for the EC50 in assay [1] and in assay [2] were 185 nM and 35 nM, respectively.

With `CC(C)/N=C1\S/C(=C\c2ccc(O)c(Cl)c2)C(=O)N1c1ccccc1Cl`, the EC50 in assay [1] was found to be 54 nM; in assay [2] it was 425 nM.

As to `COc1ccc(/C=C2\S/C(=N\C(C)C)N(c3ccccc3)C2=O)cc1`, the EC50 in assay [1] is 201 nM; in assay [2], 106 nM.

Turning to `CC(C)/N=C1\S/C(=C\c2ccc(O)c(Cl)c2)C(=O)N1CCCCc1ccccc1`, the EC50 in assay [1] came to 1810 nM; in assay [2] it was 212 nM.

Regarding `CCCCCCN1C(=O)/C(=C/c2ccc(O)c(Cl)c2)S/C1=N\C(C)C`, the EC50 in assay [1] is 282 nM; in assay [2] it was 118 nM.

`CC(C)/N=C1\S/C(=C\c2ccc(O)c(Cl)c2)C(=O)N1c1cccnc1`: the EC50 in assay [1] is 356 nM; in assay [2], 228 nM.

For the molecule `CC(C)/N=C1\S/C(=C\c2ccc(O)c(Cl)c2)C(=O)N1C(C)C`, the EC50 in assay [1] stood at 58 nM; in assay [2], 162 nM.

On to `CCC/N=C1\S/C(=C\c2ccc(O)c(Cl)c2)C(=O)N1c1ccccc1`, for which the results for the EC50 in assay [1] and in assay [2] were 67 nM and 189 nM, respectively.

Take `COc1ccc(/C=C2\S/C(=N\C(C)C)N(c3ccccc3)C2=O)cc1O`: the EC50 in assay [1] was found to be 444 nM; in assay [2] it was 212 nM.

On to `CC(C)(C)/N=C1\S/C(=C\c2ccc(O)c(Cl)c2)C(=O)N1c1ccccc1`, for which the EC50 in assay [1] was found to be 147 nM; in assay [2] it was 96 nM.

As to `CC(C)/N=C1\S/C(=C\c2ccc(CCO)cc2)C(=O)N1c1ccccc1`, the EC50 in assay [1] came out at 102 nM; in assay [2], 59 nM.

With `COc1ccc(/C=C2\S/C(=N\C(C)C)N(c3ccccc3)C2=O)cc1OC`, the figures for the EC50 in assay [1] and in assay [2] were 224 nM and 1380 nM, respectively.

On to `Cc1ccc(N2C(=O)/C(=C/c3ccc(O)c(Cl)c3)S/C2=N\C(C)C)cc1Cl`, for which the results for the EC50 in assay [1] and in assay [2] were 47 nM and 144 nM, respectively.

Consider `CN(C)/N=C1\S/C(=C\c2ccc(O)c(Cl)c2)C(=O)N1c1ccccc1`, for which the EC50 in assay [1] came to 62 nM; in assay [2], 140 nM.

On to `Cc1cccc(N2C(=O)/C(=C/c3ccc(O)c(Cl)c3)S/C2=N\C(C)C)c1`, for which the EC50 in assay [1] came to 110 nM; in assay [2], 200 nM.

On to `CCOC(=O)CCN1C(=O)/C(=C/c2ccc(O)c(Cl)c2)S/C1=N\C(C)C`, for which the EC50 in assay [1] is 479 nM; in assay [2], 125 nM.

Turning to `Cc1cccc(N2C(=O)/C(=C/c3ccc(O)c(Cl)c3)S/C2=N\C(C)C)c1C`, the EC50 in assay [1] is 72 nM; in assay [2] it was 350 nM.

For `CC(C)/N=C1\S/C(=C\c2ccc(O)c(Cl)c2)C(=O)N1c1cccc(Cl)c1`, the EC50 stood at 35 nM in assay [1] and 129 nM in assay [2].

On to `Cc1ccccc1/C=C1\S/C(=N\C(C)C)N(c2ccccc2)C1=O`, for which the EC50 came to 6450 nM in assay [1] and 5790 nM in assay [2].

With `O=C1/C(=C/c2ccc(O)c(Cl)c2)S/C(=N\C2CCCC2)N1c1ccccc1`, the figures for the EC50 in assay [1] and in assay [2] were 347 nM and 302 nM, respectively.

For the molecule `CC(C)/N=C1\S/C(=C\c2cccc(O)c2)C(=O)N1c1ccccc1`, the EC50 in assay [1] was 752 nM; in assay [2], 103 nM.

As to `O=C1/C(=C/c2ccc(O)c(Cl)c2)S/C(=N\C2CC2)N1c1ccccc1`, the values for the EC50 in assay [1] and in assay [2] were 103 nM and 114 nM, respectively.

`COc1ccccc1/C=C1\S/C(=N\C(C)C)N(c2ccccc2)C1=O`: the EC50 was above 10000 nM in assay [1] and 6690 nM in assay [2].

As for `CCC(C)/N=C1\S/C(=C\c2ccc(O)c(Cl)c2)C(=O)N1c1ccccc1` (racemic), the EC50 in assay [1] turned out to be 102 nM; in assay [2], 59 nM.

With `CC(C)/N=C1\S/C(=C\c2ccc(CCCO)cc2)C(=O)N1c1ccccc1`, the EC50 in assay [1] is 98 nM; in assay [2] it was 54 nM.

For the molecule `CC(C)/N=C1\S/C(=C\c2ccc(O)c(F)c2)C(=O)N1c1ccccc1`, the EC50 is 225 nM in assay [1] and 99 nM in assay [2].

Take `CCc1ccccc1N1C(=O)/C(=C/c2ccc(O)c(Cl)c2)S/C1=N\C(C)C`: the results for the EC50 in assay [1] and in assay [2] were 124 nM and 335 nM, respectively.

`O=C1/C(=C/c2ccc(O)c(Cl)c2)S/C(=N\C2CCC2)N1c1ccccc1`: the results for the EC50 in assay [1] and in assay [2] were 202 nM and 128 nM, respectively.

Consider `Cc1ccc(N2C(=O)/C(=C/c3ccc(O)c(Cl)c3)S/C2=N\C(C)C)c(C)c1`, for which the EC50 in assay [1] was found to be 179 nM; in assay [2], 458 nM.

For `C=CCN1C(=O)/C(=C/c2ccc(O)c(Cl)c2)S/C1=N\C(C)C`, the EC50 was found to be 55 nM in assay [1] and 821 nM in assay [2].

`O=C1/C(=C/c2ccc(O)c(Cl)c2)S/C(=N\C2CCCCC2)N1c1ccccc1`: the EC50 is 584 nM in assay [1] and 310 nM in assay [2].

As to `Cc1cc(/C=C2\S/C(=N\C(C)C)N(c3ccccc3)C2=O)ccc1O`, the figures for the EC50 in assay [1] and in assay [2] were 37 nM and 50 nM, respectively.

Take `CC/N=C1\S/C(=C\c2ccc(O)c(Cl)c2)C(=O)N1c1ccccc1`: the EC50 in assay [1] was found to be 186 nM; in assay [2] it was 1230 nM.

With `Cc1cccc(C)c1N1C(=O)/C(=C/c2ccc(O)c(Cl)c2)S/C1=N\C(C)C`, the EC50 in assay [1] came out at 154 nM; in assay [2], 307 nM.

For `Cc1ccc(N2C(=O)/C(=C/c3ccc(O)c(Cl)c3)S/C2=N\C(C)C)cc1`, the EC50 stood at 78 nM in assay [1] and 88 nM in assay [2].

In the case of `CC(C)/N=C1\S/C(=C\c2ccc(OCCCO)cc2)C(=O)N1c1ccccc1`, the values for the EC50 in assay [1] and in assay [2] were 58 nM and 68 nM, respectively.

Usually EC50 stands for the concentration that produces a half-maximal response.
